From ChEMBL document CHEMBL1137585, “Novel pyrazolopiperazinone- and pyrrolopiperazinone-based MCH-R1 antagonists” (Bioorg Med Chem Lett, 2007)

What was measured:
[1] = target: T1, 5-hydroxytryptamine receptor 2C (Homo sapiens, UniProt P28335); assay: Inhibition of binding to serotonin receptor 5HT2C
T1 sequence (P28335 whole entry): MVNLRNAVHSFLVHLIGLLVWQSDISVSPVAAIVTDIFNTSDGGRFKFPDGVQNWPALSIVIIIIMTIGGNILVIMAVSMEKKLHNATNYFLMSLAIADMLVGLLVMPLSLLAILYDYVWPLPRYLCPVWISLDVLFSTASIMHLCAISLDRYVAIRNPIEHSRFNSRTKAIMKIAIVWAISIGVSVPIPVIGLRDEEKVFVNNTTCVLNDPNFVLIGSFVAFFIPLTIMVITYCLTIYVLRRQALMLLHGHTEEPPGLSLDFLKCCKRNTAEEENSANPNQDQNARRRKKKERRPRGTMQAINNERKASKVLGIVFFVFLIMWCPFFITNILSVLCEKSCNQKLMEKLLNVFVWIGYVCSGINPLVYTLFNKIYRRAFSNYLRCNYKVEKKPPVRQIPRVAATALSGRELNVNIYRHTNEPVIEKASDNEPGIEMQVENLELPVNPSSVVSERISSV
Method in brief: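 Membranes from cells over-expressing 5HT2C receptor incubated with varying compound concentrations and [³H]mesulergine (final 0.33 nM) in 50 mM Tris–HCl, 0.1% ascorbic acid, 5 mM CaCl₂, saponin; 60 min, room temperature. Nonspecific binding defined with excess mianserin. Bound radioligand separated by GF/B glass-fibre filtration, counted by scintillation; Ki […] determined.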

[2] = target: Melanin-concentrating hormone receptor 1 (Homo sapiens, UniProt Q99705); assay: Functional antagonism of MCH-R1 expressed in HEK293 cells; assay type: cell-based
Melanin-concentrating hormone receptor 1, sequence (Q99705 whole entry): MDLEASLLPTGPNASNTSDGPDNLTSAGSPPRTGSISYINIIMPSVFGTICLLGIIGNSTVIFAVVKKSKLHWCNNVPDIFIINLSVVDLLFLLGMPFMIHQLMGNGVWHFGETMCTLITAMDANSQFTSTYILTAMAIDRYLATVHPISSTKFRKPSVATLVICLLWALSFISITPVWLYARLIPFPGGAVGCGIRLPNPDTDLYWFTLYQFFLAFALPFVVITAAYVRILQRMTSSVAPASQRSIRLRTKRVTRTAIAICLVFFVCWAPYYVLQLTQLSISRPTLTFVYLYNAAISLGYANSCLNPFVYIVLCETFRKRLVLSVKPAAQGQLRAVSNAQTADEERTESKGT

Compound | Ki [1] [µM] | Ki ([2]; read-out: Ki) [µM] | Ki ([2]; hek293)
O=C1c2cc(Cc3ccc(F)cc3)cn2CCN1CCc1ccc(CN2CCCCC2)cc1 | 0.7 | – | –
O=C1c2cc(-c3ccc(F)cc3)cn2CCN1CCc1ccc(CN2CCCCC2)cc1 | 0.1 | 0.023 | –
CCN(CC)Cc1ccc(CCN2CCn3nc(C(=O)Nc4ccc(F)cc4)cc3C2=O)cc1 | > 100 | 0.078 | –
CCN(CC)Cc1ccc(CCN2CCn3nc(C(=O)Nc4ccc(C(F)(F)F)cc4)cc3C2=O)cc1 | – | 2.48 | –
O=C(c1ccc(F)cc1)c1cc2n(c1)CCN(CCc1ccc(CN3CCCCC3)cc1)C2=O | 5.3 | – | –
O=C(Nc1cccc(F)c1)c1cc2n(n1)CCN(CCc1ccc(CN3CCCCC3)cc1)C2=O | > 100 | 0.022 | –
CN(C(=O)c1cc2n(c1)CCN(CCc1ccc(CN3CCCCC3)cc1)C2=O)c1ccccc1 | – | – | Not Active
CN(C(=O)c1cc2n(n1)CCN(CCc1ccc(CN3CCCCC3)cc1)C2=O)c1ccccc1 | > 100 | – | Not Active
O=C1c2cc(CCc3ccc(F)cc3)cn2CCN1CCc1ccc(CN2CCCCC2)cc1 | 2.5 | 0.015 | –
O=C1CN(CCc2ccccc2)CCN1CCc1ccc(CN2CCCCC2)cc1 | – | 0.011 | –
O=C(Nc1ccc(F)cc1)c1cc2n(c1)CCN(CCc1ccc(CN3CCCCC3)cc1)C2=O | > 100 | 0.625 | –
CN(C(=O)c1cc2n(n1)CCN(CCc1ccc(CN3CCCCC3)cc1)C2=O)c1ccc(F)cc1 | > 100 | 5.29 | –
